Measured values from different studies.
Protocols differ between the studies behind these lines.
Effect on: cell growth or viability

Structure (SMILES) | cell line | technique | concentration | time | quantity | value
C[C@H](Nc1ccc2c(c1)OCCn1cc(N3C(=O)OC[C@H]3C(F)F)nc1-2)C(N)=O | MFM-223 | ATP luminescence |  | 5 days | EC50 | 1390 nM
Cc1nc(Nc2ncc(C(=O)Nc3c(C)cccc3Cl)s2)cc(N2CC[C@H](O)C2)n1 | REH | ATP luminescence | 10 µM | 72 h | inhibition | 32%
C[C@H]1CN(C)CCN1c1nccc(-c2noc3c2CCC[C@@]32CCCc3sc(N)c(C#N)c32)n1 | BaF3 |  |  | 72 h | EC50 | 479 nM
Cc1ccc(CN2C(=O)C(=Nc3cccc(C)c3)c3ccccc32)cc1 | L02 | MTT |  | 48 h | IC50 | 10300 nM
C[C@H]1CNCCN1c1nccc(-c2noc([C@@]3(C)CCCc4sc(N)c(C#N)c43)n2)n1 | BaF3 |  |  | 72 h | EC50 | 1580 nM
O=C1Nc2ccccc2C1=Nc1ccccc1Br | L02 | MTT |  | 48 h | IC50 | 31400 nM
C[C@H](Oc1nccc(-c2noc3c2CCC[C@@]32CCCc3sc(N)c(C#N)c32)n1)[C@@H]1CCCN1C | BaF3 |  |  | 72 h | EC50 | 42 nM
Cc1ncsc1-c1ccc(CNC(=O)[C@@H]2C[C@@H](O)CN2C(=O)[C@@H](NC(=O)COCCOCCOCCNC(=O)C[C@@H]2N=C(c3ccc(Cl)cc3)c3c(sc(C)c3C)-n3c(C)nnc32)C(C)(C)C)cc1 | HCC1806 | MTT |  | 6 days | IC90 | 810 nM
Cc1ccc(CN2C(=O)C(=Nc3c(C(C)C)cccc3C(C)C)c3ccccc32)cc1 | L02 | MTT |  | 48 h | IC50 | 177000 nM
